Reference: publication PMC3747510 (Scientific Reports, 2013)
≈ marks a conversion by molar mass, not a printed value.

What was measured:
S. pneumoniae = assay: Broth microdilution MIC, S. pneumoniae; type: cell-based; conditions: Streptococcus pneumoniae, 24 h, read-out: MIC, Bacteria, S. pneumoniae
Outline: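 S. pneumoniae clinical isolate, from paediatric community-acquired pneumonia. CLSI M7-A7 broth microdilution in Mueller Hinton broth with 2.5% lysed sheep blood, inoculum about 2 × 10^8 CFU/mL. Serial test-compound dilutions, 37°C for 24 h. MIC was the lowest concentration suppressing visible growth.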

MetRS2 = conditions: cited from earlier work

MIC (S. pneumoniae) [µg/mL] | SMILES | Activity towards MetRS2 (MetRS2)
0.0625 (≈ 0.179 µM) | CC1(C)S[C@@H]2[C@H](NC(=O)[C@H](N)c3ccccc3)C(=O)N2[C@H]1C(=O)O [Ampicillin, reference compound] | 
 | C=C(F)c1sc(CNCCCNc2cc(O)c3ccccc3n2)c(C)c1Br [REP8839] | no activity
